Assay results: ChEMBL document CHEMBL3627671, “Novel derivatives of nitro-substituted salicylic acids: Synthesis, antimicrobial activity and cytotoxicity” (Bioorg Med Chem, 2015)
In brackets after ≈: the same amount, converted by molar mass.

Columns and labels:
Assay type in all cases: functional
[1] = test system: Pichia kudriavzevii; experiment: Antifungal activity against Candida krusei E28 after 24 hrs by microdilution broth method; settings: E28, 24 h
Outline: (§1)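 CLSI M27-A3 broth microdilution in RPMI 1640 with glutamine, buffered to pH 7.0 with MOPS; DMSO diluent. Yeast inoculum 5 × 10^3 ± 0.2 CFU/mL. Moulds grown on Sabouraud agar 3–10 days before spore harvest, final inoculum 0.5-5 × 10^4 CFU/mL, checked in a Bürker chamber. Incubated dark, humid, 35 °C, read at 24 and 48 h visually and at 540 nm. MIC taken as ≥80% (yeasts) or ≥50% (filamentous) growth reduction versus control.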

[2] = test system: Candida tropicalis; experiment: Antifungal activity against Candida tropicalis 156 after 48 hrs by microdilution broth method; settings: Candida tropicalis, 156, 48 h; outline: as §1
[3] = test system: Mycobacterium tuberculosis; experiment: Antimycobacterial activity against Mycobacterium tuberculosis H37Rv 331/88 after 14 days; settings: H37Rv 331/88, 336 h
[4] = test system: Mycobacterium tuberculosis; experiment: Antimycobacterial activity against Mycobacterium tuberculosis H37Rv 331/88 after 21 days; settings: H37Rv 331/88, 504 h
[5] = test system: Staphylococcus epidermidis; experiment: Antibacterial activity against Staphylococcus epidermidis H 6966/08 after 24 hrs by microdilution broth method; settings: H 6966/08, 24 h
Outline: (§2)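 Mueller-Hinton broth microdilution (modified M07-A07), pH 7.4 (±0.2). Compounds dissolved in DMSO, tested at final 500 to 0.49 µmol/L. Inoculum in sterile water matched to 0.5 McFarland. Incubated in the dark, humid atmosphere, 35 °C, read at 24 and 48 h visually and at 540 nm. MIC taken as ≥95% growth reduction (IC95) versus control.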

[6] = test system: Klebsiella pneumoniae; experiment: Antibacterial activity against Klebsiella pneumoniae D 11750/08 after 48 hrs by microdilution broth method; settings: D 11750/08, 48 h; outline: as §2
[7] = test system: Trichophyton mentagrophytes; experiment: Antifungal activity against Trichophyton mentagrophytes 445 after 48 hrs by microdilution broth method; settings: Trichophyton mentagrophytes, 445, 48 h
[8] = test system: Klebsiella pneumoniae; experiment: Antibacterial activity against ESBL-positive Klebsiella pneumoniae J 14368/08 after 48 hrs by microdilution broth method; settings: J 14368/08, 48 h; outline: as §2
[9] = test system: Staphylococcus aureus; experiment: Antibacterial activity against methicillin-resistant Staphylococcus aureus H 5996/08 after 24 hrs by microdilution broth method; settings: H 5996/08, 24 h
[10] = test system: Lichtheimia corymbifera; experiment: Antifungal activity against Absidia corymbifera 272 after 24 hrs by microdilution broth method; settings: Lichtheimia corymbifera, 272, 24 h; outline: as §1
[11] = test system: Escherichia coli; experiment: Antibacterial activity against Escherichia coli CCM4517 after 48 hrs by microdilution broth method; settings: CCM4517, 48 h; outline: as §2
[12] = test system: Trichophyton mentagrophytes; experiment: Antifungal activity against Trichophyton mentagrophytes 445 after 24 hrs by microdilution broth method; settings: Trichophyton mentagrophytes, 445, 24 h
[13] = test system: Mycobacterium kansasii; experiment: Antimycobacterial activity against Mycobacterium kansasii 6509/96 after 14 days; settings: 6509/96, 336 h
Outline: (§3)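 Šula's semisynthetic medium micromethod at 37 °C, read after 7, 14 and 21 days. The 1.0 McFarland suspension was diluted 10^-4. MIC determined. 6509/96 is a clinical isolate.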

[14] = test system: Escherichia coli; experiment: Antibacterial activity against Escherichia coli CCM4517 after 24 hrs by microdilution broth method; settings: CCM4517, 24 h; outline: as §2
[15] = test system: Trichosporon asahii; experiment: Antifungal activity against Trichosporon asahii 1188 after 48 hrs by microdilution broth method; settings: Trichosporon asahii, 1188, 48 h; outline: as §1
[16] = test system: Candida tropicalis; experiment: Antifungal activity against Candida tropicalis 156 after 24 hrs by microdilution broth method; settings: Candida tropicalis, 156, 24 h; outline: as §1
[17] = test system: Aspergillus fumigatus; experiment: Antifungal activity against Aspergillus fumigatus 231 after 48 hrs by microdilution broth method; settings: Aspergillus fumigatus, 231, 48 h; outline: as §1
[18] = test system: Pseudomonas aeruginosa; experiment: Antibacterial activity against Pseudomonas aeruginosa CCM 1961 after 24 hrs by microdilution broth method; settings: CCM 1961, 24 h; outline: as §2
[19] = test system: Nakaseomyces glabratus; experiment: Antifungal activity against Candida glabrata 20/I after 24 hrs by microdilution broth method; outline: as §1
[20] = test system: Staphylococcus aureus; experiment: Antibacterial activity against methicillin-resistant Staphylococcus aureus H 5996/08 after 48 hrs by microdilution broth method; settings: H 5996/08, 48 h
[21] = test system: Enterococcus sp.; experiment: Antibacterial activity against Enterococcus sp. J 14365/08 after 24 hrs by microdilution broth method; settings: J 14365/08, 24 h; outline: as §2
[22] = test system: Aspergillus fumigatus; experiment: Antifungal activity against Aspergillus fumigatus 231 after 24 hrs by microdilution broth method; settings: Aspergillus fumigatus, 231, 24 h; outline: as §1
[23] = test system: Staphylococcus aureus; experiment: Antibacterial activity against Staphylococcus aureus CCM 4516/08 after 48 hrs by microdilution broth method; settings: CCM 4516/08, 48 h
[24] = test system: Pseudomonas aeruginosa; experiment: Antibacterial activity against Pseudomonas aeruginosa CCM 1961 after 48 hrs by microdilution broth method; settings: CCM 1961, 48 h; outline: as §2
[25] = test system: Mycobacterium kansasii; experiment: Antimycobacterial activity against Mycobacterium kansasii 235/80 after 21 days; settings: 235/80, 504 h; outline: as §3
[26] = test system: Enterococcus sp.; experiment: Antibacterial activity against Enterococcus sp. J 14365/08 after 48 hrs by microdilution broth method; settings: J 14365/08, 48 h; outline: as §2
[27] = test system: Mycobacterium avium; experiment: Antimycobacterial activity against Mycobacterium avium 330/80 after 14 days; settings: 330/80, 336 h
[28] = test system: Staphylococcus aureus; experiment: Antibacterial activity against Staphylococcus aureus CCM 4516/08 after 24 hrs by microdilution broth method; settings: CCM 4516/08, 24 h
[29] = test system: Trichosporon asahii; experiment: Antifungal activity against Trichosporon asahii 1188 after 24 hrs by microdilution broth method; settings: Trichosporon asahii, 1188, 24 h; outline: as §1
[30] = test system: Pichia kudriavzevii; experiment: Antifungal activity against Candida krusei E28 after 48 hrs by microdilution broth method; settings: E28, 48 h; outline: as §1
[31] = test system: Nakaseomyces glabratus; experiment: Antifungal activity against Candida glabrata 20/I after 48 hrs by microdilution broth method; outline: as §1
[32] = test system: Mycobacterium avium; experiment: Antimycobacterial activity against Mycobacterium avium 330/80 after 21 days; settings: 330/80, 504 h
[33] = test system: Mycobacterium kansasii; experiment: Antimycobacterial activity against Mycobacterium kansasii 6509/96 after 7 days; settings: 6509/96, 168 h; outline: as §3
[34] = test system: Lichtheimia corymbifera; experiment: Antifungal activity against Absidia corymbifera 272 after 48 hrs by microdilution broth method; settings: Lichtheimia corymbifera, 272, 48 h; outline: as §1
[35] = test system: Klebsiella pneumoniae; experiment: Antibacterial activity against ESBL-positive Klebsiella pneumoniae J 14368/08 after 24 hrs by microdilution broth method; settings: J 14368/08, 24 h; outline: as §2
[36] = test system: Klebsiella pneumoniae; experiment: Antibacterial activity against Klebsiella pneumoniae D 11750/08 after 24 hrs by microdilution broth method; settings: D 11750/08, 24 h; outline: as §2
[37] = test system: Mycobacterium kansasii; experiment: Antimycobacterial activity against Mycobacterium kansasii 235/80 after 14 days; settings: 235/80, 336 h; outline: as §3
[38] = test system: Staphylococcus epidermidis; experiment: Antibacterial activity against Staphylococcus epidermidis H 6966/08 after 48 hrs by microdilution broth method; settings: H 6966/08, 48 h; outline: as §2
[39] = test system: Candida albicans; experiment: Antifungal activity against Candida albicans ATCC 44859 after 48 hrs by microdilution broth method; settings: ATCC 44859, 48 h; outline: as §1
[40] = test system: Mycobacterium kansasii; experiment: Antimycobacterial activity against Mycobacterium kansasii 6509/96 after 21 days; settings: 6509/96, 504 h; outline: as §3
[41] = test system: Mycobacterium kansasii; experiment: Antimycobacterial activity against Mycobacterium kansasii 235/80 after 7 days; settings: 235/80, 168 h; outline: as §3
[42] = test system: Candida albicans; experiment: Antifungal activity against Candida albicans ATCC 44859 after 24 hrs by microdilution broth method; settings: ATCC 44859, 24 h; outline: as §1

O=C(Nc1ccc([N+](=O)[O-])cc1)c1ccc([N+](=O)[O-])cc1O
MIC [1]: > 500 µM
MIC [2]: > 500 µM
MIC [3]: 8 µM (≈ 2.43 µg/mL)
MIC [4]: 16 µM (≈ 4.85 µg/mL)
MIC [5]: 62.5 µM (≈ 19 µg/mL)
MIC [6]: > 500 µM
MIC [7]: > 500 µM
MIC [8]: > 500 µM
MIC [9]: 31.2 µM (≈ 9.48 µg/mL)
MIC [10]: > 500 µM
MIC [11]: > 500 µM
MIC [12]: > 500 µM
MIC [13]: 32 µM (≈ 9.7 µg/mL)
MIC [14]: 500 µM (≈ 152 µg/mL)
MIC [15]: > 500 µM
MIC [16]: > 500 µM
MIC [17]: > 500 µM
MIC [18]: 500 µM (≈ 152 µg/mL)
MIC [19]: > 500 µM
MIC [20]: 31.2 µM (≈ 9.48 µg/mL)
MIC [21]: 500 µM (≈ 152 µg/mL)
MIC [22]: > 500 µM
MIC [23]: 62.5 µM (≈ 19 µg/mL)
MIC [24]: > 500 µM
MIC [25]: 32 µM (≈ 9.7 µg/mL)
MIC [26]: > 500 µM
MIC [27]: 62.5 µM (≈ 19 µg/mL)
MIC [28]: 62.5 µM (≈ 19 µg/mL)
MIC [29]: > 500 µM
MIC [30]: > 500 µM
MIC [31]: > 500 µM
MIC [32]: 62.5 µM (≈ 19 µg/mL)
MIC [33]: 32 µM (≈ 9.7 µg/mL)
MIC [34]: > 500 µM
MIC [35]: 500 µM (≈ 152 µg/mL)
MIC [36]: 500 µM (≈ 152 µg/mL)
MIC [37]: 16 µM (≈ 4.85 µg/mL)
MIC [38]: 62.5 µM (≈ 19 µg/mL)
MIC [39]: > 500 µM
MIC [40]: 32 µM (≈ 9.7 µg/mL)
MIC [41]: 8 µM (≈ 2.43 µg/mL)
MIC [42]: > 500 µM

O=C(Nc1cccc(Br)c1)c1ccc([N+](=O)[O-])cc1O
MIC [1]: 62.5 µM (≈ 21.1 µg/mL)
MIC [2]: > 500 µM
MIC [3]: 16 µM (≈ 5.39 µg/mL)
MIC [4]: 16 µM (≈ 5.39 µg/mL)
MIC [5]: 3.9 µM (≈ 1.31 µg/mL)
MIC [6]: 500 µM (≈ 169 µg/mL)
MIC [7]: 250 µM (≈ 84.3 µg/mL)
MIC [8]: 500 µM (≈ 169 µg/mL)
MIC [9]: 3.9 µM (≈ 1.31 µg/mL)
MIC [10]: 250 µM (≈ 84.3 µg/mL)
MIC [11]: > 500 µM
MIC [12]: 62.5 µM (≈ 21.1 µg/mL)
MIC [13]: 16 µM (≈ 5.39 µg/mL)
MIC [14]: 500 µM (≈ 169 µg/mL)
MIC [15]: 125 µM (≈ 42.1 µg/mL)
MIC [16]: > 500 µM
MIC [17]: > 500 µM
MIC [18]: > 500 µM
MIC [19]: > 500 µM
MIC [20]: 3.9 µM (≈ 1.31 µg/mL)
MIC [21]: 500 µM (≈ 169 µg/mL)
MIC [22]: > 500 µM
MIC [23]: 3.9 µM (≈ 1.31 µg/mL)
MIC [24]: > 500 µM
MIC [25]: 16 µM (≈ 5.39 µg/mL)
MIC [26]: 500 µM (≈ 169 µg/mL)
MIC [27]: 32 µM (≈ 10.8 µg/mL)
MIC [28]: 3.9 µM (≈ 1.31 µg/mL)
MIC [29]: 31.2 µM (≈ 10.5 µg/mL)
MIC [30]: 250 µM (≈ 84.3 µg/mL)
MIC [31]: > 500 µM
MIC [32]: 62.5 µM (≈ 21.1 µg/mL)
MIC [33]: 16 µM (≈ 5.39 µg/mL)
MIC [34]: 500 µM (≈ 169 µg/mL)
MIC [35]: 500 µM (≈ 169 µg/mL)
MIC [36]: 500 µM (≈ 169 µg/mL)
MIC [37]: 16 µM (≈ 5.39 µg/mL)
MIC [38]: 3.9 µM (≈ 1.31 µg/mL)
MIC [39]: > 500 µM
MIC [40]: 16 µM (≈ 5.39 µg/mL)
MIC [41]: 8 µM (≈ 2.7 µg/mL)
MIC [42]: > 500 µM
